Assay results taken from ChEMBL document CHEMBL1137088, “Distamycin analogues with enhanced lipophilicity: synthesis and antimicrobial activity” (2004).
Values after ≈ are worked out from the molar mass of the structure shown. Values joined by “and” are separate entries in the source; they are usually repeats but may differ in a detail not shown here. Equal entries are not always repeated. Active and inactive are the calls of the source. No cut-off for these calls is given here.

Tests used:
Aspergillus niger [1] = assay: Antifungal activity against Aspergillus niger IMI17454 strain.; type: functional
Candida albicans = assay: Antifungal activity against Candida albicans NCPF 3179 strain.; type: functional
Escherichia coli [2] = assay: Antibacterial activity against Escherichia coli NCTC 9001 strain; type: functional
[3] = Antibacterial activity against Enterobacter cloacae NCTC 10005 strain; type: functional
Klebsiella aerogenes [4] = assay: Antibacterial activity against Klebsiella aerogenes WRL CN 345 strain.; type: functional, WRL CN 375
Staphylococcus aureus [5] = assay: Antibacterial activity against methicillin-resistant Staphylococcus aureus (MRSA) PHLS M1 strain.; type: functional
Method in brief: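 Read-out is the minimum inhibitory concentration, reported in µM. Amoxycillin is tested alongside as the reference antibiotic.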

[6] = tested on: Mycolicibacterium fortuitum; assay: Antibacterial activity against Mycobacterium fortuitum NCTC 10394 strain.; type: functional
Proteus vulgaris = assay: Antibacterial activity against Proteus vulgaris NCTC 4175 strain.; type: functional
Staphylococcus aureus [7] = assay: Antibacterial activity against Staphylococcus aureus NCTC 6571 strain.; type: functional
Enterococcus faecalis [8] = assay: Antibacterial activity against Streptococcus faecalis NCTC 775 strain.; type: functional
Aspergillus niger [9] = assay: Antifungal activity against Aspergillus niger IMI17454 strain; na = not active; type: functional
Aspergillus nidulans [10] = assay: Antifungal activity against Aspergillus nidulans CABI 0160037 strain; na = not active; type: functional
[11] = Antifungal activity against Candida albicans NCPF 3179 strain; na = not active; type: functional
Escherichia coli [12] = assay: Antibacterial activity against Escherichia coli NCTC 9001 strain.; type: functional, organism-based
Enterobacter cloacae = assay: Antibacterial activity against Enterobacter cloacae NCTC 10005 strain.; type: functional, organism-based
Klebsiella aerogenes [13] = assay: Antibacterial activity against Klebsiella aerogenes WRL CN 345 strain; na = not active; type: functional, organism-based
Staphylococcus aureus [14] = assay: Antibacterial activity against MRSA PHLS M1 strain; na = not active; type: functional, organism-based
[15] = tested on: Mycolicibacterium fortuitum; assay: Antibacterial activity against Mycobacterium fortuitum NCTC 10394 strain; na = not active; type: functional, organism-based
[16] = Antibacterial activity against Proteus vulgaris NCTC 4175 strain; na = not active; type: functional
Enterococcus faecalis [17] = assay: Antibacterial activity against Streptococcus faecalis NCTC 775 strain; na = not active; type: functional, organism-based
Aspergillus nidulans [18] = assay: Antifungal activity against Aspergillus nidulans CABI 0160037 strain; type: functional
[19] = tested on: Mycolicibacterium fortuitum; assay: Antibacterial activity against Mycobacterium fortuitum NCTC 10394 strain=; type: functional
Enterococcus faecalis [20] = assay: Antibacterial activity against Streptococcus faecalis NCTC 775 strain=; type: functional
Staphylococcus aureus [21] = assay: Antibacterial activity against Staphylococcus aureus NCTC 6571 strain; na = not active; type: functional, organism-based
Staphylococcus aureus [22] = assay: Antibacterial activity against MRSA PHLS M1 strain; type: functional
[23] = Aspergillus niger, read-out: MIC
[24] = Candida albicans, read-out: MIC
[25] = Klebsiella aerogenes, WRL CN 375, read-out: MIC

MIC (Staphylococcus aureus [7])	MIC (Aspergillus nidulans [10])	MIC [11]	MIC (Escherichia coli [12])	MIC (Enterobacter cloacae)	MIC (Staphylococcus aureus [14])	MIC [15]	MIC [16]	MIC (Enterococcus faecalis [17])	SMILES	MIC (Aspergillus niger [1]; [23]) [µM]	MIC (Candida albicans; [24]) [µM]	MIC (Escherichia coli [2])	MIC [3] [µM]	MIC (Klebsiella aerogenes [4]; [25]) [µM]	MIC (Staphylococcus aureus [5]) [µM]	MIC [6] [µM]	MIC (Proteus vulgaris) [µM]	MIC (Enterococcus faecalis [8]) [µM]	MIC (Aspergillus nidulans [18]) [µM]	also measured
19 µM (≈ 10.3 µg/mL)	inactive	inactive	inactive	inactive	inactive	inactive	inactive	inactive	CCn1cc(NC(=O)c2nc(NC(=O)c3nc(NC=O)cn3CC)cn2CC)nc1C(=O)NCCCN(C)C											MIC (Aspergillus niger [9]): inactive; MIC (Klebsiella aerogenes [13]): inactive
69.8 µM (≈ 42.1 µg/mL)		inactive	inactive	inactive	inactive		inactive		COc1cccc(C(=O)Nc2cc(C(=O)Nc3cc(C(=O)Nc4cc(C(=O)NCCCN(C)C)n(C)c4)n(C)c3)n(C)c2)c1	140 (≈ 84.4 µg/mL)				140 (≈ 84.4 µg/mL)					69.8 (≈ 42.1 µg/mL)	MIC [19]: 140 µM (≈ 84.4 µg/mL); MIC (Enterococcus faecalis [20]): 140 µM (≈ 84.4 µg/mL)
1200 µM (≈ 627 µg/mL)					inactive			inactive	Cn1cc(NC(=O)c2cc(NC(=O)c3cc(NC=O)cn3C)cn2C)cc1C(=O)NCCCN1CCCC1	157 (≈ 82 µg/mL)	157 (≈ 82 µg/mL)	157 µM (≈ 82 µg/mL)	157 (≈ 82 µg/mL)	157 (≈ 82 µg/mL)		78.5 (≈ 41 µg/mL)	157 (≈ 82 µg/mL)		157 (≈ 82 µg/mL)	
	inactive		inactive	inactive	inactive	inactive		inactive	Cc1sc(NC=O)cc1C(=O)Nc1cc(C(=O)Nc2cc(C(=O)NCCCN(C)C)n(C)c2)n(C)c1		159 (≈ 81.7 µg/mL)						79.6 (≈ 40.9 µg/mL)			MIC (Aspergillus niger [9]): inactive; MIC (Klebsiella aerogenes [13]): inactive; MIC (Staphylococcus aureus [21]): inactive
156 µM (not active) (≈ 82.3 µg/mL)	inactive	inactive	inactive	inactive	inactive	inactive		inactive	CC(=O)Nc1cc(C(=O)Nc2cc(C(=O)Nc3cc(C(=O)NCCCN(C)C)n(C)c3)n(C)c2)c(C)s1	156 (≈ 82.3 µg/mL)				156 (≈ 82.3 µg/mL)			156 (≈ 82.3 µg/mL)			
	inactive	inactive	inactive	inactive	inactive	inactive	inactive	inactive	CC(C)n1cc(NC(=O)c2cc(NC=O)cn2C)cc1C(=O)Nc1cc(C(=O)NCCCN2CCOCC2)n(C)c1											MIC (Aspergillus niger [9]): inactive; MIC (Klebsiella aerogenes [13]): inactive; MIC (Staphylococcus aureus [21]): inactive
10 µM (≈ 4.97 µg/mL)	inactive	inactive	inactive	inactive	inactive	inactive			CN(C)CCCNC(=O)c1cc(NC(=O)c2cc(NC(=O)c3cc(NC=O)cn3C)cn2C)cn1C								164 (≈ 81.4 µg/mL)	0.31 (≈ 0.154 µg/mL)		MIC (Aspergillus niger [9]): inactive; MIC (Klebsiella aerogenes [13]): inactive
140 µM (≈ 85.1 µg/mL)		inactive			inactive				CC(C)CCn1cc(NC(=O)c2cc(NC=O)cn2C)cc1C(=O)Nc1cc(C(=O)NCCCN2CCN(C)CC2)n(C)c1	140 (≈ 85.1 µg/mL)		140 µM (≈ 85.1 µg/mL)	140 (≈ 85.1 µg/mL)	140 (≈ 85.1 µg/mL)		69.3 (≈ 42.1 µg/mL)	140 (≈ 85.1 µg/mL)	69.3 (≈ 42.1 µg/mL)	69.3 (≈ 42.1 µg/mL)	
	inactive		inactive	inactive	inactive	inactive	inactive	inactive	CC(=O)Nc1cc(C(=O)Nc2cc(C(=O)Nc3cc(C(=O)NCCCN(C)C)n(C)c3)n(C(C)C)c2)n(C)c1		153 (≈ 82.4 µg/mL)			153 (≈ 82.4 µg/mL)		147 (≈ 79.2 µg/mL)	153 (≈ 82.4 µg/mL)	73.5 (≈ 39.6 µg/mL)		MIC (Aspergillus niger [1]): 153 µM and 73.5 µM; MIC (Candida albicans): 147 µM (≈ 79.2 µg/mL); MIC (Klebsiella aerogenes [4]): 147 µM (≈ 79.2 µg/mL); MIC (Staphylococcus aureus [21]): inactive
15.9 µM (≈ 10.7 µg/mL)			inactive	inactive			inactive		COc1ccc(CC(=O)Nc2cc(C(=O)Nc3cc(C(=O)Nc4cc(C(=O)NCCCN(C)C)n(C)c4)n(CCC(C)C)c3)n(C)c2)cc1	15.9 (≈ 10.7 µg/mL)	15.9 (≈ 10.7 µg/mL)			15.9 (≈ 10.7 µg/mL)		15.9 (≈ 10.7 µg/mL)		15.9 (≈ 10.7 µg/mL)	15.9 (≈ 10.7 µg/mL)	MIC (Staphylococcus aureus [22]): 63.6 µM (≈ 42.8 µg/mL)

SMILES	MIC (Staphylococcus aureus [7])	MIC (Aspergillus nidulans [10])	MIC [11]	MIC (Escherichia coli [12])	MIC (Enterobacter cloacae)	MIC (Staphylococcus aureus [14])	MIC [15]	MIC [16]	MIC (Enterococcus faecalis [17])	MIC (Aspergillus niger [1]; [23]) [µM]	MIC (Candida albicans; [24]) [µM]	MIC (Escherichia coli [2])	MIC [3] [µM]	MIC (Klebsiella aerogenes [4]; [25]) [µM]	MIC (Staphylococcus aureus [5]) [µM]	MIC [6] [µM]	MIC (Proteus vulgaris) [µM]	MIC (Enterococcus faecalis [8]) [µM]	MIC (Aspergillus nidulans [18]) [µM]	also measured
CC(=O)Nc1nc(C(=O)Nc2cc(C(=O)Nc3cc(C(=O)NCCCN(C)C)n(C)c3)n(C)c2)c(C(C)C)s1	70 µM (≈ 39 µg/mL)									149 (≈ 82.9 µg/mL)	74.6 (≈ 41.5 µg/mL)	149 µM (≈ 82.9 µg/mL)	149 (≈ 82.9 µg/mL)	149 (≈ 82.9 µg/mL)	149 (≈ 83.1 µg/mL)	74.6 (≈ 41.5 µg/mL)	149 (≈ 82.9 µg/mL)	74.5 (≈ 41.5 µg/mL)		
CC(C)CCn1cc(NC(=O)c2cc(NC=O)cn2C)cc1C(=O)Nc1cc(C(=O)NCCCN2CCOCC2)n(C)c1		inactive	inactive	inactive	inactive		inactive	inactive	inactive	70.6 (≈ 42 µg/mL)					70.6 (≈ 42 µg/mL)					MIC (Klebsiella aerogenes [13]): inactive; MIC (Staphylococcus aureus [21]): inactive
Cc1sc(NC(=O)c2cc(NC=O)cn2C)cc1C(=O)Nc1cc(C(=O)NCCCN(C)C)n(C)c1	39.8 µM (≈ 20.4 µg/mL)									159 (≈ 81.7 µg/mL)	159 (≈ 81.7 µg/mL)	159 µM (≈ 81.7 µg/mL)	159 (≈ 81.7 µg/mL)	159 (≈ 81.7 µg/mL)	159 (≈ 81.7 µg/mL)	159 (≈ 81.7 µg/mL)	79.6 (≈ 40.9 µg/mL)	79.6 (≈ 40.9 µg/mL)	159 (≈ 81.7 µg/mL)	
COc1cccc(C(=O)Nc2nc(C(=O)Nc3cc(C(=O)Nc4cc(C(=O)NCCCN(C)C)n(C)c4)n(C)c3)c(C(C)C)s2)c1	32.7 µM (≈ 21.2 µg/mL)									131 (≈ 85 µg/mL)	131 (≈ 85 µg/mL)	65.5 µM (≈ 42.5 µg/mL)	131 (≈ 85 µg/mL)	32.7 (≈ 21.2 µg/mL)	32.7 (≈ 21.2 µg/mL)	65.5 (≈ 42.5 µg/mL)	65.5 (≈ 42.5 µg/mL)	32.7 (≈ 21.2 µg/mL)	131 (≈ 85 µg/mL)	
CC(C)n1cc(NC(=O)c2cc(NC=O)cn2C)cc1C(=O)Nc1cc(C(=O)NCCCN2CCCC2)n(C)c1	150 µM (≈ 82.6 µg/mL)		inactive							150 (≈ 82.6 µg/mL)		inactive	75.2 (≈ 41.4 µg/mL)	37.6 (≈ 20.7 µg/mL)	75.2 (≈ 41.4 µg/mL)	150 (≈ 82.6 µg/mL)	150 (≈ 82.6 µg/mL)	75.2 (≈ 41.4 µg/mL)	150 (≈ 82.6 µg/mL)	
CC(=O)Nc1nc(C(=O)Nc2cc(C(=O)Nc3nc(C(=O)NCCCN(C)C)c(C(C)C)s3)n(C)c2)c(C(C)C)s1	4.3 µM (≈ 2.59 µg/mL)									4.3 (≈ 2.59 µg/mL)	34.9 (≈ 21 µg/mL)	70 µM (≈ 42.2 µg/mL)	69.8 (≈ 42.1 µg/mL)	69.8 (≈ 42.1 µg/mL)	4.3 (≈ 2.59 µg/mL)	17.5 (≈ 10.5 µg/mL)	69.8 (≈ 42.1 µg/mL)	4.3 (≈ 2.59 µg/mL)		
CC(C)n1cc(NC(=O)c2cc(NC=O)cn2C)cc1C(=O)Nc1cc(C(=O)NCCCN(C)C)n(C)c1		inactive	inactive	inactive	inactive		inactive			157 (≈ 82.4 µg/mL)				39.1 (≈ 20.5 µg/mL)	157 (≈ 82.4 µg/mL)		157 (≈ 82.4 µg/mL)	157 (≈ 82.4 µg/mL)		MIC (Staphylococcus aureus [21]): inactive
CC(=O)Nc1cc(C(=O)Nc2cc(C(=O)Nc3cc(C(=O)NCCCN(C)C)n(C)c3)c(C)s2)n(C)c1	78.5 µM (≈ 41.4 µg/mL)								inactive	156 (≈ 82.3 µg/mL)	156 (≈ 82.3 µg/mL)	156 µM (≈ 82.3 µg/mL)	156 (≈ 82.3 µg/mL)	156 (≈ 82.3 µg/mL)	156 (≈ 82.3 µg/mL)	38.9 (≈ 20.5 µg/mL)	156 (≈ 82.3 µg/mL)		38.9 (≈ 20.5 µg/mL)	
